Compound activity deposited in PubChem by several laboratories.
CHOP UPR activ: activators of apoptotic arm of unfolded protein response (CHOP); AID 449763; hit rate 0.34% among 330,000; CHO-CHOP luciferase reporter, UPR activation, luminescence; percent of tunicamycin response over DMSO baseline; activation, % at 10 µM;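 active means at 10 µM dose, activation of 40% or more, normalized to positive control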
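assay system = CHO CHOP reporter cells | amount = 500 CHO-CHOP cells per well | buffer or medium = F12 with 10% FBS | incubation = 16-18 h cell attachment, then 6 h compound exposure, 37 °C | detection = luminescence read with Steady-Glo | read-out = percent activation relative to tunicamycin control | controls = tunicamycin high control, DMSO low control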
Dynein transport: blocks dynein driven cargo transport along microtubules; 3617.4 mouse cells, GR-EGFP nuclear translocation imaging; test concentration mostly 20 µM; stimulated with dexamethasone, 1 µM; active compounds read low; z-score, hits read low; hit rate 0.47% among 220,000;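 active means plate z-score of nuclear minus cytoplasmic receptor signal below a set negative limit, without overly bright fluorescence or cell loss, cut at about -3.5 in these data, passing the limit was not always enough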;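 further: z-score of nuclear minus cytoplasmic ring GR-EGFP intensity difference per well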
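medium = tetracycline-free induction medium containing charcoal-stripped FBS | probe or stimulus = dexamethasone, 1.0 µM final | timing = 48 h induction, then 1 h compound, then 30 min agonist, 37 °C | detection = automated 10x imaging of fixed Hoechst-stained cells | read-out basis = nuclear versus cytoplasmic GR-EGFP signal, averaged per well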
T cruzi inh: T. cruzi replication inhibition; T. cruzi beta-gal in NIH3T3, luminescence, 90 h; inhibition, % (no concentration beside the values); hit rate 1.4% among 300,000; AID 1885;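 active means mean inhibition across valid replicates above about 55%, limit read from the data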;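 further: signal also drops with host cell toxicity which is not excluded here; higher percent means less beta-gal luminescence so fewer parasites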
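Read-out: Parasite load inhibition, % | Test system: Mouse NIH/3T3 fibroblasts infected with β-gal-expressing T. cruzi Tulahuen C4 | Amount: 5,000 cells/well | Medium: DMEM, 2% fetal bovine serum | Signal: GalScreen β-gal luminescence, detergent lysis, 60 min | Timing: 3 h attach, ≥90 h co-culture | Also added: Tulahuen C4 trypomastigotes, 5000/well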
L major viab: inhibitors of Leishmania major promastigote growth. inhibition, % at 10 µM. AID 1063. hit rate 9% among 200,000. Leishmania major promastigotes, resazurin fluorescence viability; in the data active means inhibition above about 50%;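 further: promastigotes grown with compound for 44 hours at 28 °C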
CHOP inhibitor: inhibitors of CHOP induction in ER stress response; CHO-K1 CHOP-promoter luciferase, tunicamycin-induced, 15-18 h; inhibition, % at 10 µM; hit rate 3.8% among 220,000;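 active means compounds that reduced the stress-induced luciferase reporter signal by more than about 70% of percent inhibition, limit read from the data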
UPR XBP1 act: adaptive UPR (XBP1) activation | CHO-XBP1 luciferase reporter, IRE1-XBP1 UPR activation, luminescence; percent of tunicamycin response, DMSO as zero | activation, % at 20 µM | hit rate 0.33% among 330,000 | AID 463104;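 active means versus positive control, 20 µM dose yields 30% or more activation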
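Test system: CHO-XBP1 luciferase reporter cells | Buffer or medium: Serum-containing F12 medium, 10% FBS | Schedule: 6 h compound exposure at 37 °C, 5% CO2 | Detection: Steady-Glo luciferase glow luminescence, 10 min after reagent addition | Read-out basis: Activation, % of tunicamycin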
Of the large screens only hits and unclear results are named; the others gave an inactive call. Many of the other results were omitted from the sample, so hits are more common in it than they were.

O=C(NC(CO)Cc1ccc([N+](=O)[O-])cc1)C(Cl)Cl (configuration not stated)	L major viab 62.7
CC(=O)c1sc(N/N=C\c2ccc(N(C)C)cc2)nc1C	none (no result: Dynein transport, L major viab, CHOP inhibitor)
Cc1nn(-c2cc(N3CCNCC3)ccc2[N+](=O)[O-])c(=O)c2ccccc12	L major viab 67.3
COCC(C)N=C1NN=C(c2c[nH]c3ccccc23)CS1 (configuration not stated)	none
CCC(C)(C)n1nnnc1CN(Cc1cccs1)Cc1cc2cc(OC)ccc2[nH]c1=O	none (no result: Dynein transport, L major viab)
CCS(=O)(=O)N1CCN(c2ccc([N+](=O)[O-])c(NC(C)c3ccccc3)c2)CC1 (configuration not stated)	none
Cc1ccc(-c2csc(NC(=O)CCNC(=O)c3ccc(Cl)cc3)n2)cc1	none
CCOC(=O)C1(Cc2cccc(OC)c2)CCN(Cc2ccc(OC)c(O)c2)CC1	L major viab 85
O=c1[nH]c2cc3c(cc2cc1CN(Cc1cccnc1)Cc1nnnn1Cc1ccco1)OCCO3	none
CCCCCCN(C(=O)CCCCCN1C(=O)NC(c2ccccc2)C(C(=O)OCc2ccccc2)=C1C)C(C(=O)NCCCC)c1ccc(OCC(=O)OC)c(C(=O)OC)c1 (configuration not stated)	none (no result: CHOP UPR activ, T cruzi inh, L major viab, UPR XBP1 act)
CCCn1c(N)c(C(=O)CN(C)CC(=O)Nc2c(Cl)cccc2Cl)c(=O)[nH]c1=O	none (no result: Dynein transport, T cruzi inh, L major viab, CHOP inhibitor)
NCC(O)(c1ccc(Cl)cc1)c1ccc(Cl)cc1	L major viab 94.4
COC(=O)C1=CN(C(C)C)C=C(C(=O)OC)C1c1cc(Br)c(OC)c(OC)c1	L major viab 100.1 (no result: T cruzi inh)
COc1ccc2cc(CN(Cc3cccnc3)Cc3nnnn3Cc3ccccc3)c(=O)[nH]c2c1	T cruzi inh 62.2
O=C(c1cc(-c2cccnc2)nc2ccc(Br)cc12)N1CCN(c2ncccn2)CC1	none
CCc1ccc(CN2C(=O)c3ccccc3C2C(=O)NC(C)CC)cc1 (configuration not stated)	none (no result: Dynein transport, L major viab, CHOP inhibitor)
CCOC(=O)N1CCC(N2Cc3cccc(C(=O)NCc4ccc(OC)cc4)c3C2=O)CC1	L major viab 70
CCn1c(C)nc2cc(C(=O)NNC(=S)NC(=O)c3ccc(OC)cc3)ccc21	L major viab 94
O=C(COC(=O)c1c[nH]c2ccccc12)NC1CCCCC1	none (no result: Dynein transport, T cruzi inh, L major viab, CHOP inhibitor)
Cc1cc(C)c2c(N)c(C(=O)C(C)(C)C)sc2n1	L major viab 97
O=S(=O)(c1ccc(F)cc1)N1CCC2(CC1)OCCN2S(=O)(=O)c1cccs1	none (no result: Dynein transport, L major viab, CHOP inhibitor)
CN(C)CCNc1ccc(-c2nn(C)c(=O)c3ccccc23)cc1[N+](=O)[O-]	T cruzi inh 72, L major viab 90
COC1=CC(=O)[C@@]2([C@@H]1O)[C@@H](Cl)C[C@]13C(OC)=C(OC)C(=O)C[C@]21CCN3C	none (no result: Dynein transport, T cruzi inh, L major viab, CHOP inhibitor)
Nc1nc(Cl)cc(N2CCC(c3cc(-c4ccc(Cl)cc4Cl)n[nH]3)CC2)n1	CHOP inhibitor 89
CCCCCc1ccc(C(=O)CCC(=O)OCC(=O)N(CC)c2c(N)n(Cc3ccccc3)c(=O)[nH]c2=O)cc1	none (no result: Dynein transport, T cruzi inh, L major viab, CHOP inhibitor)
O=C(CN1CCN(S(=O)(=O)c2cccc(F)c2)CC1)Nc1ccnn1C1CCCC1	none (no result: Dynein transport, T cruzi inh, L major viab, CHOP inhibitor)
CC(C)C(Nc1ncnc2c1oc1ccccc12)C(=O)O (configuration not stated)	T cruzi inh 76.9
CC(CN1CCCC1)OC(=O)c1ccc(Br)cc1 (configuration not stated)	none (no result: Dynein transport, L major viab, CHOP inhibitor)
Cc1ccc(CSc2nc3c(cc2C#N)CCC3)cc1	none
Cn1c(O)c(/C=N/Nc2ccccc2)c(=O)n(C)c1=O	L major viab 86.4
O=C(Cn1cnnn1)NC1CCCN(Cc2ccccc2F)C1 (configuration not stated)	none (no result: Dynein transport, L major viab, CHOP inhibitor)
COc1cc([N+](=O)[O-])ccc1NC(=O)COC(=O)c1n[nH]c2ccccc12	L major viab 60
CN(C)S(=O)(=O)c1ccc(Cl)c(C(=O)NNC(=O)c2ccc3c(c2)OCO3)c1	none (no result: Dynein transport, T cruzi inh, L major viab, CHOP inhibitor)
C=CCn1c(SCC(=O)Nc2ccc(C(=O)OCC)cc2)nnc1-c1sc(N)nc1C	L major viab 57.7
CCN1CCN(C(=O)CN(C)S(=O)(=O)c2ccc(OC)c(C)c2)CC1	L major viab 97.8
CN(C)c1ccc(-c2nc3ccccc3n2C)cc1	none (no result: CHOP inhibitor)
O=S(=O)(NC1CCCCC1Oc1ccccc1)c1ccc(Cl)cc1 (configuration not stated)	L major viab 75
COc1ccc(C(c2nnnn2C(C)(C)C)N2CCN(c3nc4ccccc4s3)CC2)cc1 (configuration not stated)	L major viab 57 (no result: CHOP UPR activ, UPR XBP1 act)
CCOc1ccc(NC(=S)NC2CC3CCC(C2)N3Cc2ccco2)cc1 (configuration not stated)	L major viab 68
